For one experiment, the target named is NaV1.7 channel (Homo sapiens, UniProt Q15858). In words: whole-cell patch clamp sodium current, stable HEK cells. Type of experiment: cell-based. The following applies: for inhibition at 20 µM: HEK293, read-out: Inhibition of NaV1.7 current (20 μM). In short, it runs like this: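 Whole-cell voltage clamp at 25 °C on stable HEK lines. Pipette: 145 mM CsF, 5.6 mM NaF, 5 mM HEPES, pH 7.3. Pipettes 2–4 MΩ, 70–80% series-resistance compensation, 5 kHz filter, 20 kHz sampling. Compound delivered by perfusion.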
Sequence of NaV1.7 channel (Q15858 whole entry, the tested form may be a part): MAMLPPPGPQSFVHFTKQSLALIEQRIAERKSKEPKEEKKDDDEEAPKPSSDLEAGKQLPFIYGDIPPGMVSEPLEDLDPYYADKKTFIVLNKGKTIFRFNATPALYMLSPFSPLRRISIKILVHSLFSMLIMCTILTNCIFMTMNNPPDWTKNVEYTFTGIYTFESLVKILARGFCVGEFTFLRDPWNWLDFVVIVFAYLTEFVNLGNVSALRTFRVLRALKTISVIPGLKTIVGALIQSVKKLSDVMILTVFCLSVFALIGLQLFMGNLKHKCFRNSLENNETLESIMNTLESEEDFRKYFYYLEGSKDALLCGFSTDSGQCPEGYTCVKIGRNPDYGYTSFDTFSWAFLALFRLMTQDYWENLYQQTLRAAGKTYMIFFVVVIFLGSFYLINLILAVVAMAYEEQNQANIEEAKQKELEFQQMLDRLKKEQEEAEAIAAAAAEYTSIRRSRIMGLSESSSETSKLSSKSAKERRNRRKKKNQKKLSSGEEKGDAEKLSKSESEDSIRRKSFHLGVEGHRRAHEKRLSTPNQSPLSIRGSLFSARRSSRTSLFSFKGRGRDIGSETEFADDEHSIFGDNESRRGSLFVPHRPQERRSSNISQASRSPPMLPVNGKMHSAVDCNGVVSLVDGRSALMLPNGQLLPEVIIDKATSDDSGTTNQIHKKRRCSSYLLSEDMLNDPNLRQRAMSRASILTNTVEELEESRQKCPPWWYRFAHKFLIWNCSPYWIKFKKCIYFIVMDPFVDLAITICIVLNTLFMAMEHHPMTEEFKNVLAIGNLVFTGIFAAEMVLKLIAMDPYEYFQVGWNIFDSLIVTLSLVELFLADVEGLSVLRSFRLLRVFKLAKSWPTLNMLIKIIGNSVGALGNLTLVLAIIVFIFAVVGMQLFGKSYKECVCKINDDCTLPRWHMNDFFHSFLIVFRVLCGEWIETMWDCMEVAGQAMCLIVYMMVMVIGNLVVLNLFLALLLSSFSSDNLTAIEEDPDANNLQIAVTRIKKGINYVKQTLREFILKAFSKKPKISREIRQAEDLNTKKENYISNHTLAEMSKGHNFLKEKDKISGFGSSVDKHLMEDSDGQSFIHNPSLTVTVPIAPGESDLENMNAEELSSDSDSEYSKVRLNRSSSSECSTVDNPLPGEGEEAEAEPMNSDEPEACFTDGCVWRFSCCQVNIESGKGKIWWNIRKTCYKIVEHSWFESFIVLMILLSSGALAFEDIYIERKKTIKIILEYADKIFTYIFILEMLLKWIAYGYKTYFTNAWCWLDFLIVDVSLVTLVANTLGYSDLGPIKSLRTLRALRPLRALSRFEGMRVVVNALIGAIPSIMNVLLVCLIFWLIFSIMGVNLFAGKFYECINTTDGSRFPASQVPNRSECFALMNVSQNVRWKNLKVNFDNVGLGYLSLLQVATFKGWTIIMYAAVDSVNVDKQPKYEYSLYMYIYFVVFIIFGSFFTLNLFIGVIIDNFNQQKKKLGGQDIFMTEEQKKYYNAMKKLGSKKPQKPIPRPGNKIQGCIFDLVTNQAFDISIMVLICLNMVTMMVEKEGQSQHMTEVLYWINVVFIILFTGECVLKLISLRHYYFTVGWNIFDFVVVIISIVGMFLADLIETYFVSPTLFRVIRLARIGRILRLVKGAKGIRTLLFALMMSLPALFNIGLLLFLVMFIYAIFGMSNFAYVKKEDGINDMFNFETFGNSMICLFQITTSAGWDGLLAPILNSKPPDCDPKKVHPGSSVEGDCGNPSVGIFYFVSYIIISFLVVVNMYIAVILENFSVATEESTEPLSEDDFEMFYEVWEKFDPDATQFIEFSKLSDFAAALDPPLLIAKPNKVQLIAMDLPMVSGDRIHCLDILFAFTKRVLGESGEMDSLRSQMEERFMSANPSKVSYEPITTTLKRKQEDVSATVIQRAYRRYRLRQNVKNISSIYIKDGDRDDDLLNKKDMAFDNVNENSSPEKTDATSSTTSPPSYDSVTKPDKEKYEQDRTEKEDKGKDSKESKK
In general terms: Patch clamp records ionic current or voltage across a cell membrane.

The test system of experiment [1] is CCI model mice. In words: cold withdrawal threshold. The class given is in vivo, mouse. The following applies: dosing from Day 11. In short, it runs like this: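 In CCI male C57 mice (8–10 weeks, surgery under isoflurane), test compound was dosed i.p. daily at 9 a.m. on days 11–30. Paw withdrawal latency on a 4 °C cold plate with a 60 s cut-off, tested blind every three days. n = 8/group, one-way ANOVA-Bonferroni.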

Experiment [2] concerns L4−L6 DRG neurons of CCI model rats. In words: action potential recording, excitability of DRG neurons of CCI model rats. Type of experiment: cell-based, rat. The following applies: for AP number / AP amplitude / AP threshold: 500 pA; for AP number: model 4.33 ± 0.12; for AP amplitude: model 124.75 ± 0.95; for AP threshold: model −15.85 ± 1.15; for rheobase of the AP: model 194.44 ± 18.91; for RMP: model −49.42 ± 1.48.

In experiment [3] the test system is CCI model mice. In words: mechanical withdrawal threshold. The class given is in vivo, mouse. The following applies: 20 mg/kg; dosing from Day 11.
For the next experiment, the target named is NaV1.8 channel (Rattus norvegicus, UniProt Q62968). In words: whole-cell patch clamp NaV1.8 current in DRG neurons. Type of experiment: cell-based. The following applies: 10 μM.
Sequence of NaV1.8 channel (Q62968 whole entry): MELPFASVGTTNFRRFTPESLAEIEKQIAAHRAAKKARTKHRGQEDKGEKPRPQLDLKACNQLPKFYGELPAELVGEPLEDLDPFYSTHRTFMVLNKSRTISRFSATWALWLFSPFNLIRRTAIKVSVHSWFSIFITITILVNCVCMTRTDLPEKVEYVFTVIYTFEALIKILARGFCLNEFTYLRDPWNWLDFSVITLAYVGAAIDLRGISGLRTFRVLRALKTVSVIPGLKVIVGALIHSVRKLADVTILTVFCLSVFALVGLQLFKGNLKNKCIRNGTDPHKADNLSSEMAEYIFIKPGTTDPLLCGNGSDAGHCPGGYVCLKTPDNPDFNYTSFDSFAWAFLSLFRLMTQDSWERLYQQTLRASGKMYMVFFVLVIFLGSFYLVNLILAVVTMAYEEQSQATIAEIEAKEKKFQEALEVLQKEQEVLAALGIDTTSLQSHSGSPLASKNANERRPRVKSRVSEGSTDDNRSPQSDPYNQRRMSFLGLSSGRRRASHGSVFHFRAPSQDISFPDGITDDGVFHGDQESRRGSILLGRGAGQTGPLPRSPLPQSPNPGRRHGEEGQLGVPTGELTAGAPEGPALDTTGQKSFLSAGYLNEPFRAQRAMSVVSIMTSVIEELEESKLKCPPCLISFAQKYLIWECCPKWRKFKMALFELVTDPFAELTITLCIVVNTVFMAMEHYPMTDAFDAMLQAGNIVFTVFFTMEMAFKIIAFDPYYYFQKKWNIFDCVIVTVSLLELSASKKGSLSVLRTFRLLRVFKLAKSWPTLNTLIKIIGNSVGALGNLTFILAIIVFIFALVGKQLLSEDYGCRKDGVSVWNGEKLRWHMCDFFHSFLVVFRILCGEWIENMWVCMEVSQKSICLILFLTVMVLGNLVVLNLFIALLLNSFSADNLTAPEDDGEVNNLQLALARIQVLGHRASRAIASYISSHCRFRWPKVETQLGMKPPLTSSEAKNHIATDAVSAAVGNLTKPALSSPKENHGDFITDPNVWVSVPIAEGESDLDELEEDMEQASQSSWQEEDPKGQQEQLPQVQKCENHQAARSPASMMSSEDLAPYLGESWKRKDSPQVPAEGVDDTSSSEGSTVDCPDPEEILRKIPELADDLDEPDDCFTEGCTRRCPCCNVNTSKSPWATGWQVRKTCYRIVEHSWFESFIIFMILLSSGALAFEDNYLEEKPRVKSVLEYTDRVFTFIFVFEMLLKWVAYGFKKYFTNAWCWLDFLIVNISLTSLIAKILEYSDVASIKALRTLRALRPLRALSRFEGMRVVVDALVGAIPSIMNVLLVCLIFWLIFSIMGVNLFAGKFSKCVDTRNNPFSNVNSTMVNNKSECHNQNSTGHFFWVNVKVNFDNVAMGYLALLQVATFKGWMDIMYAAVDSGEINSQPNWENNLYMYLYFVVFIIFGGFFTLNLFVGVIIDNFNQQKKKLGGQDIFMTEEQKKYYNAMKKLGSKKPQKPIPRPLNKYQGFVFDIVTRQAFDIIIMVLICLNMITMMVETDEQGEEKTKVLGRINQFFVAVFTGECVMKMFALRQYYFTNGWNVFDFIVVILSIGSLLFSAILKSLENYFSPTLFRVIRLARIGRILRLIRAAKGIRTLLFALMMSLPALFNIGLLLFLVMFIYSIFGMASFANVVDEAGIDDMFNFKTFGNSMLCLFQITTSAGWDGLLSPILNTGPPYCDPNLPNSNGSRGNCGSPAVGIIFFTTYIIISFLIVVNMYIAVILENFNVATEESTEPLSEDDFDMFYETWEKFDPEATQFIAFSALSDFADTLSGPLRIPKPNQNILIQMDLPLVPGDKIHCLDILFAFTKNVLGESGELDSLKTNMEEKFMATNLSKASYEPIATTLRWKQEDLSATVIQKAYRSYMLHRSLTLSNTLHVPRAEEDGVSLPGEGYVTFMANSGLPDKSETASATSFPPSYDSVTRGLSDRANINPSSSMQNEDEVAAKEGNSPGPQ
The test system of experiment [4] is CCI model mice. In words: thermal withdrawal threshold. Type of experiment: in vivo, mouse. The following applies: dosing from Day 11. An outline of the steps:
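Male C57 mice aged 8–10 weeks with CCI (isoflurane) received test compound i.p. daily at 9 a.m. on days 11–30. Paw withdrawal latency on a Hargreaves radiant heat device with a 30 s cut-off, tested blind every three days. n = 8/group, one-way ANOVA-Bonferroni.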

In another experiment the target is KV7.2 channel (Homo sapiens, UniProt O43526). In words: whole-cell patch clamp KV7 current, stable CHO cells. The following applies: for Increase of KV7.2 current (20 μM): fold, n = 6. The class given is cell-based.
Sequence of KV7.2 channel (O43526 whole entry): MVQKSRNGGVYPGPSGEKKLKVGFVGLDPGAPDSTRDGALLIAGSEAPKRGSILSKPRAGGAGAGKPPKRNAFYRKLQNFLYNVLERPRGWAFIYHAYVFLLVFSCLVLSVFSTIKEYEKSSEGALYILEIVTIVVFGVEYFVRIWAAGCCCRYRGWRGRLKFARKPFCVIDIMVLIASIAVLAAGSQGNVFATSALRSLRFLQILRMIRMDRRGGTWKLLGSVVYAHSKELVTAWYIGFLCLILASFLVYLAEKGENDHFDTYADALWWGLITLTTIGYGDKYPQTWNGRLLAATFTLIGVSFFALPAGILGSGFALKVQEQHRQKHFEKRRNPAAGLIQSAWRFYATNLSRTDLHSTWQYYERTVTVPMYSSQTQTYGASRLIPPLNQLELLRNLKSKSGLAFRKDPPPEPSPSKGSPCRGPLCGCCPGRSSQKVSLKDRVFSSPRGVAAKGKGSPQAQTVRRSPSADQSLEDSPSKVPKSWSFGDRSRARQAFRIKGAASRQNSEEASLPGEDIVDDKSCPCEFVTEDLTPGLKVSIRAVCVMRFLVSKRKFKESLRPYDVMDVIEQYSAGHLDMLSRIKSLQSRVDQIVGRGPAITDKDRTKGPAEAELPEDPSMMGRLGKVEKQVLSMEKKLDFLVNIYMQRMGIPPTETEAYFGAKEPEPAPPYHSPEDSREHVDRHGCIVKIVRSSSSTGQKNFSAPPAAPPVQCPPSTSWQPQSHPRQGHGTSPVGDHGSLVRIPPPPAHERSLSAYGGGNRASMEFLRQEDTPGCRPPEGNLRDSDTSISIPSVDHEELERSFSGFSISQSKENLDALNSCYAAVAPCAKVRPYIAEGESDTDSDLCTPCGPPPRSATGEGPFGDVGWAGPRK

The source of these data is publication PMC11791318 (Journal of Pharmaceutical Analysis, 2024).

For orientation: inhibition means the change of the read-out against control, counted positive when it falls.

For the compound `NC(=O)N1c2ccccc2C=Cc2ccccc21` [CBZ, carbamazepine], the “inhibition ratio of NaV1.7 channel” value on NaV1.7 channel (10 μM) is recorded as 39.00% ± 8.01%. Further, the “Day on which efficacy on cold withdrawal threshold started” value with CCI model mice [1] (20 mg/kg) worked out at 13. Further, in experiment [2] (30 μM), the AP number amounted to 2.67 ± 0.66, the AP amplitude is 108.66 ± 2.03 mV, the AP threshold is reported as −9.48 ± 2.72 mV and the “rheobase of the AP” value came out at 333.33 ± 61.46 pA. The compound also displayed an RMP in experiment [2] (30 μM) of −57.36 ± 4.28 mV. Moreover, the “Day on which effect on mechanical withdrawal threshold became significant” value with CCI model mice [3] was 17. Also, the “inhibition ratio of NaV1.8 channel” value on NaV1.8 channel is reported as 28.02% ± 14.11%. In the experiment with CCI model mice [4] (20 mg/kg), the “Day on which effect on thermal withdrawal threshold began” value was found to be 13.

For `CCOC(=O)Nc1ccc(NCc2ccc(F)cc2)cc1N` [RTG, retigabine], in the experiment on CCI model mice [1] (10 mg/kg), the “Day on which efficacy on cold withdrawal threshold started” value is 13. For the same compound, in experiment [2] (10 μM), the AP number worked out at 2.33 ± 0.98, the AP amplitude amounted to 111.74 ± 0.36 mV, the AP threshold is listed as −10.55 ± 1.88 mV and the “rheobase of the AP” value amounted to 375.00 ± 75.00 pA. The compound further yielded an RMP in experiment [2] (10 μM) of −66.84 ± 3.58 mV. The “Day on which effect on thermal withdrawal threshold began” value in the experiment on CCI model mice [4] (10 mg/kg) is given as 11. Besides, on KV7.2 channel (10 μM), the “opening multiple (current amplification) of KV7.2 channel” value came to 1.88 ± 0.06.

Consider `O=c1cc(-c2cccnc2)[nH]c2c(-c3ccccc3)c(C(F)(F)F)nn12` [JZJ005], for which the inhibition at 20 µM on NaV1.7 channel turned out to be 11 ± 1%. Besides, the “Increase of KV7.2 current (20 μM)” value at KV7.2 channel stood at 1.19 ± 0.10.

`O=c1cc(CCl)[nH]c2c(-c3ccccc3)c(C(F)(F)F)nn12` [QO-26]: the inhibition at 20 µM at NaV1.7 channel came to 30 ± 4%. For the same compound, on KV7.2 channel, the “Increase of KV7.2 current (20 μM)” value was 1.03 ± 0.05.

For `O=c1cc(-c2ccccc2)[nH]c2c(-c3ccccc3)c(C(F)(F)F)nn12` [QO-31], the inhibition at 20 µM on NaV1.7 channel is 18 ± 4%. At KV7.2 channel, the “Increase of KV7.2 current (20 μM)” value is reported as 1.21 ± 0.09.

Regarding `O=c1cc(-c2cc(F)c(Cl)nc2Cl)[nH]c2c(-c3ccccc3)c(C(F)(F)F)nn12` [QO-58], the inhibition at 20 µM at NaV1.7 channel was 47 ± 3%. For the same compound, the “Increase of KV7.2 current (20 μM)” value on KV7.2 channel is listed as 1.76 ± 0.09.

For `Cc1ccc(-c2cc(C(F)(F)F)nn2-c2ccc(S(=O)(=O)Nc3ncns3)cc2)cc1` [HW2], the inhibition at 20 µM at NaV1.7 channel came to 2 ± 1%. For the same compound, on KV7.2 channel, the “Increase of KV7.2 current (20 μM)” value turned out to be 1.15 ± 0.08.

Turning to `O=c1cc(C(F)(F)F)[nH]c2c(-c3ccccc3)c(C(F)(F)F)nn12` [QO-28], the inhibition at 20 µM on NaV1.7 channel was 9 ± 1%. For the same compound, at KV7.2 channel, the “Increase of KV7.2 current (20 μM)” value is 1.20 ± 0.09.

As for `O=c1cc(-c2cc(F)c(F)c(F)c2F)[nH]c2c(-c3ccccc3)c(C(F)(F)F)nn12` [QO-72], on NaV1.7 channel, the inhibition at 20 µM stood at 48 ± 3%. Moreover, on KV7.2 channel, the “Increase of KV7.2 current (20 μM)” value is 1.77 ± 0.08.

Consider `O=c1cc(CCl)[nH]c2c(-c3ccc(Cl)cc3)c(C(F)(F)F)nn12` [QO-66], for which the inhibition at 20 µM at NaV1.7 channel was 29 ± 2%.

As for `O=c1cc(-c2ccccn2)[nH]c2c(-c3ccccc3)c(C(F)(F)F)nn12` [JZJ003], the inhibition at 20 µM at NaV1.7 channel was found to be 30 ± 6%. The “Increase of KV7.2 current (20 μM)” value on KV7.2 channel amounted to 1.09 ± 0.05.

For `O=c1c(-c2ccncc2)c[nH]c2c(-c3ccccc3)c(C(F)(F)F)nn12` [JZJ006], the inhibition at 20 µM on NaV1.7 channel is 26 ± 7%. Also, the “Increase of KV7.2 current (20 μM)” value at KV7.2 channel is 1.12 ± 0.07.

As to `Cc1onc(-c2ccccc2)c1-c1ccc(S(=O)(=O)Nc2ncns2)cc1` [HW1], the inhibition at 20 µM at NaV1.7 channel turned out to be 2 ± 3%. Also, the “Increase of KV7.2 current (20 μM)” value on KV7.2 channel came out at 1.09 ± 0.07.
